Experimental data published in ChEMBL document CHEMBL4706575, “Nonpeptidic quinazolinone derivatives as dual nucleotide-binding oligomerization domain-like receptor 1/2 antagonists for adjuvant cancer chemotherapy” (Eur J Med Chem, 2020).

Legend:
[1] = target: T1, Nucleotide-binding oligomerization domain-containing protein 1 (Homo sapiens) (UniProt Q9Y239); test: Antagonist activity at NOD1 in HEK-Blue hNOD1 cells assessed as inhibition of C12-iE-DAP-induced NFkappaB activation-mediated SEAP release at 5 uM preincubated for 3 hrs followed by C12-iE-DAP addition and measured after 20 hrs by spectrophotometric method relative to control; type: cell-based; details: time 23.0 hrs
T1 sequence (whole entry): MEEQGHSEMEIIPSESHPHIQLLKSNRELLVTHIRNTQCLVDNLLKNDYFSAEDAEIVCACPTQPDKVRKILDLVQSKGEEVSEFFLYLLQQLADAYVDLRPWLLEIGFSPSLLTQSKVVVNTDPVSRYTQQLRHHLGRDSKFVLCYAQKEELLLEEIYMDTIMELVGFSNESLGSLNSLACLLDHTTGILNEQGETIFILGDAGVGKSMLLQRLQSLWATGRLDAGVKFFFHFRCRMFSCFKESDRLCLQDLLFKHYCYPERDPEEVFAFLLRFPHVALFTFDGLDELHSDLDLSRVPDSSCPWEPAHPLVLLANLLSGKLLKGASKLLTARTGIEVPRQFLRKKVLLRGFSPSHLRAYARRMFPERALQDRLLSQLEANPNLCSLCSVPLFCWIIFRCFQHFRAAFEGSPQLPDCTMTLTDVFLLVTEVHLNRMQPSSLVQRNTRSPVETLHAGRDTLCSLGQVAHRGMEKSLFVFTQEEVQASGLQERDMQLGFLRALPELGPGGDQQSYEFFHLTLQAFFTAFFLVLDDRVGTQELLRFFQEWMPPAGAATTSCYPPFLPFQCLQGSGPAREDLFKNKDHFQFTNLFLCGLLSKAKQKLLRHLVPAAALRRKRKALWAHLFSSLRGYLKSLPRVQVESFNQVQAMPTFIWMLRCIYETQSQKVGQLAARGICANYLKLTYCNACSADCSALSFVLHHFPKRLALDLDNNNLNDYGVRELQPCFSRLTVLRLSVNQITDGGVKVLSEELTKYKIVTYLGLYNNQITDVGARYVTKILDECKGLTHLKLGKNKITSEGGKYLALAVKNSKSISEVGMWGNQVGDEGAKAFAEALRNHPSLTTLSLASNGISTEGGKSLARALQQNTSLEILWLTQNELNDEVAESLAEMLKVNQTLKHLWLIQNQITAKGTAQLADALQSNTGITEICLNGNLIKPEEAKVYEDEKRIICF

[2] = target: T2, Nucleotide-binding oligomerization domain-containing protein 1 (Homo sapiens, UniProt Q9Y239); test: Antagonist activity at NOD1 in HEK-Blue hNOD1 cells assessed as inhibition of C12-iE-DAP-induced NFkappaB activation-mediated SEAP release preincubated for 3 hrs followed by C12-iE-DAP addition and measured after 20 hrs by spectrophotometric method; type: cell-based
T2 sequence (Q9Y239 whole entry): T1 sequence (whole entry)

[3] = Half life in mouse liver microsomes at 1.25 uM preincubated for 5 mins followed by NADPH generating system addition and measured for 120 mins by LC-MS/MS analysis; type: ADME, Microsome
How it was run: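 Mouse liver microsomes (1.25 mg/mL protein) in 100 mM phosphate pH 7.4 with 1.25 µM compound, preincubated 5 min at 37 °C. Reaction started with NADPH-generating system (1 mM NADP, 10 mM MgCl2, 10 mM G6P, 0.5 U/mL G6PDH). Sampled at 0–120 min, quenched with MeOH/ACN 1:1, analysed by LC-MS/MS.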

[4] = target: T3, Nucleotide-binding oligomerization domain-containing protein 2 (Homo sapiens, UniProt Q9HC29); test: Antagonist activity at NOD2 in HEK-Blue hNOD2 cells assessed as inhibition of MDP-induced NFkappaB activation-mediated SEAP release at 5 uM preincubated for 3 hrs followed by MDP addition and measured after 20 hrs by spectrophotometric method relative to control; type: cell-based; details: time 23.0 hrs
T3 sequence (Q9HC29 whole entry, the tested form may be a part): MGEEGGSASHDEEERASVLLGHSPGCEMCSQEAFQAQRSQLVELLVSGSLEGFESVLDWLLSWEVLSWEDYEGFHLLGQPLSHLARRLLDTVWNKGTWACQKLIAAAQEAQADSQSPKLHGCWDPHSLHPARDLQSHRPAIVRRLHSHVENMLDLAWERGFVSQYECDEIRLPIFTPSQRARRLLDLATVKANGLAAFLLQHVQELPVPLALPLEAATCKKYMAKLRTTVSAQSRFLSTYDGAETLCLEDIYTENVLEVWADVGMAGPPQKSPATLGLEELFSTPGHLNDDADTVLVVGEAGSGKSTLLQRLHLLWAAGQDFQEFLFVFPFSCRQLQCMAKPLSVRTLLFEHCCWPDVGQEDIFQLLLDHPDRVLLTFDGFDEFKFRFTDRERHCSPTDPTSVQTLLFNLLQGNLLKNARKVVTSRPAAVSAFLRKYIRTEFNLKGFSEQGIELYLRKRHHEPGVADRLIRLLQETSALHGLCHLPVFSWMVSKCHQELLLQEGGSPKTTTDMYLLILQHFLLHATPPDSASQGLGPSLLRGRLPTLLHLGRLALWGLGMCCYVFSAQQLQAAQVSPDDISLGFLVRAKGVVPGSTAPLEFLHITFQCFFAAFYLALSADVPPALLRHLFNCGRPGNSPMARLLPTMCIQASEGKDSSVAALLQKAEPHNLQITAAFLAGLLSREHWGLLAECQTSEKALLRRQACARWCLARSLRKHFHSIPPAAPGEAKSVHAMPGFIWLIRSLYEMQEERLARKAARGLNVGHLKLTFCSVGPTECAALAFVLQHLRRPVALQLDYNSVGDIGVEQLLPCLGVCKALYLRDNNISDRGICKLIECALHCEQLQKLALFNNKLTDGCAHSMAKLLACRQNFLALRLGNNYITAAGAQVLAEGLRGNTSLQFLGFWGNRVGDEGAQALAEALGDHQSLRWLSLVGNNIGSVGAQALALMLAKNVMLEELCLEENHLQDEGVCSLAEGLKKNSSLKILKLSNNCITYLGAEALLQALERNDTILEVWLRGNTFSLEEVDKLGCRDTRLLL

[5] = target: T3, Nucleotide-binding oligomerization domain-containing protein 2; test: Antagonist activity at NOD2 in HEK-Blue hNOD2 cells assessed as inhibition of MDP-induced NFkappaB activation-mediated SEAP release preincubated for 3 hrs followed by MDP addition and measured after 20 hrs by spectrophotometric method; type: cell-based
How it was run: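 HEK-Blue hNOD2 cells preincubated 3 h with a range of concentrations, then MDP 100 ng/mL for 20 h. SEAP quantified. SRB assay run to exclude cytotoxicity. IC50 by nonlinear semi-logarithmic fit, mean ± SD, n = 3.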

Row | Structure (SMILES) | inhibition ([1]; filed as antagonist) [%] | IC50 [2] [nM] | inhibition [1] [%] | other results
1 | O=C(NCCOCc1ccc(C(F)(F)F)cc1)c1cc2nc[nH]c(=O)c2cc1-c1cccc(F)c1 | 56.1 | 4110 | – | –
2 | O=C(O)Cn1cnc2cc(C(=O)NCCCOc3ccc(C(F)(F)F)cc3)c(-c3cccc(Cl)c3)cc2c1=O | – | – | 22 | half-life at 1.25 µM [3]: 22.9 min
3 | O=C(NCCCc1ccc(Cl)cc1)c1cc2nc[nH]c(=O)c2cc1-c1cccc(Cl)c1 | 41.5 | – | – | –
4 | COC(=O)Cn1cnc2cc(NC(=O)COCc3ccc(C(F)(F)F)cc3)c(Oc3ccccc3)cc2c1=O | 50.2 | – | – | –
5 | O=C(NCCCc1ccc(Cl)cc1)c1cc2nc[nH]c(=O)c2cc1-c1cccc(F)c1 | 43.5 | – | – | –
6 | O=C(NCCOCc1ccc(C(F)(F)F)cc1)c1cc2nc[nH]c(=O)c2cc1-c1cccc(Cl)c1 | 64.4 | 1340 | – | half-life at 1.25 µM [3]: 22.9 min
7 | O=C(NCCCc1ccccc1)c1cc2nc[nH]c(=O)c2cc1-c1cccc(C(F)(F)F)c1 | – | – | 4.06 | –
8 | COC(=O)Cn1cnc2cc(C(=O)NCCOCc3ccc(C(F)(F)F)cc3)c(-c3cccc(F)c3)cc2c1=O | 64 | 3460 | – | –
9 | COC(=O)Cn1cnc2cc(C(=O)NCCCc3ccccc3)c(-c3cccc(F)c3)cc2c1=O | – | – | -0.98 | –
10 | COC(=O)Cn1cnc2cc(NC(=O)c3ccc(C(F)(F)F)cc3)c(Oc3cccc(N(C)C)c3)cc2c1=O | – | – | 31.7 | –
11 | COC(=O)Cn1cnc2cc(NC(=O)CCCOc3ccc(C(F)(F)F)cc3)c(Oc3ccccc3)cc2c1=O | – | – | 28.2 | –
12 | CN(C)c1cccc(Oc2cc3c(=O)n(CC(=O)N4CCC(F)CC4)cnc3cc2NC(=O)COCc2ccc(C(F)(F)F)cc2)c1 | 89.1 | 210 | – | inhibition ([4]; filed as antagonist): 94.3%; IC50 [5]: 1110 nM
13 | COC(=O)Cn1cnc2cc(NC(=O)COCc3ccc(Cl)cc3)c(Oc3cccc(N(C)C)c3)cc2c1=O | 69 | 4310 | – | –
14 | CN(C)c1cccc(Oc2cc3c(=O)n(CC(=O)N4CCC(F)(F)CC4)cnc3cc2NC(=O)COCc2ccc(C(F)(F)F)cc2)c1 | 82 | 270 | – | inhibition ([4]; filed as antagonist): 87%; IC50 [5]: 1180 nM
15 | CN(C)c1cccc(Oc2cc3c(=O)n(CC(=O)N4CCCCC4)cnc3cc2NC(=O)COCc2ccc(C(F)(F)F)cc2)c1 | 87.5 | 260 | – | inhibition ([4]; filed as antagonist): 92.4%; IC50 [5]: 1750 nM
16 | CN(C)c1cccc(Oc2cc3c(=O)[nH]cnc3cc2NC(=O)c2ccc(C#N)cc2)c1 | – | – | 19.4 | inhibition [4]: 13.1%
17 | COC(=O)Cn1cnc2cc(NC(=O)COCc3ccc(C#N)cc3)c(Oc3cccc(N(C)C)c3)cc2c1=O | 55.7 | – | – | inhibition ([4]; filed as antagonist): 58.7%
18 | COC(=O)Cn1cnc2cc(NC(=O)COCc3ccc(C(F)(F)F)cc3)c(Oc3cccc(N4CCOCC4)c3)cc2c1=O | 88.9 | 650 | – | IC50 [5]: 550 nM
19 | COC(=O)Cn1cnc2cc(NC(=O)CCCOc3ccc(C#N)cc3)c(Oc3cccc(N(C)C)c3)cc2c1=O | 48 | – | – | –
20 | COC(=O)Cn1cnc2cc(C(=O)NCCCOc3ccc(C(F)(F)F)cc3)c(-c3cccc(Cl)c3)cc2c1=O | 89.6 | 890 | – | IC50 [5]: 1000 nM
21 | O=C(NCCCc1ccc(Cl)cc1)c1cc2nc[nH]c(=O)c2cc1-c1cccc(C(F)(F)F)c1 | – | – | 35 | –

Row | Structure (SMILES) | inhibition ([1]; filed as antagonist) [%] | IC50 [2] [nM] | inhibition [1] [%] | other results
22 | COC(=O)Cn1cnc2cc(C(=O)NCCCc3ccc(Cl)cc3)c(-c3cccc(F)c3)cc2c1=O | 65.3 | 3240 | – | –
23 | COC(=O)Cn1cnc2cc(NC(=O)COCc3ccc(F)cc3)c(Oc3cccc(N(C)C)c3)cc2c1=O | – | – | 33.4 | inhibition ([4]; filed as antagonist): 42.5%
24 | COC(=O)Cn1cnc2cc(C(=O)NCCCc3ccc(Cl)cc3)c(-c3cccc(Cl)c3)cc2c1=O | 58.2 | 1640 | – | –
25 | O=C(COCc1ccc(C(F)(F)F)cc1)Nc1cc2nc[nH]c(=O)c2cc1Oc1cccc(N2CCOCC2)c1 | – | – | 37.6 | –
26 | COC(=O)Cn1cnc2cc(NC(=O)c3ccc(C#N)cc3)c(Oc3cccc(N(C)C)c3)cc2c1=O | – | – | 13.1 | –
27 | CN(C)c1cccc(Oc2cc3c(=O)[nH]cnc3cc2NC(=O)COCc2ccc(C(F)(F)F)cc2)c1 | 50.4 | – | – | inhibition ([4]; filed as antagonist): 54%; IC50 [5]: 800 nM
28 | CN(C)c1cccc(Oc2cc3c(=O)n(CC(=O)N4CCCC(F)(F)C4)cnc3cc2NC(=O)COCc2ccc(C(F)(F)F)cc2)c1 | 90.4 | 140 | – | inhibition ([4]; filed as antagonist): 94.2%; IC50 [5]: 660 nM
29 | COC(=O)Cn1cnc2cc(NC(=O)COCc3ccc(C(F)(F)F)cc3)c(Oc3ccccc3N(C)C)cc2c1=O | 87.9 | 1650 | – | –
30 | O=C(NCCCc1ccccc1)c1cc2nc[nH]c(=O)c2cc1-c1cccc(F)c1 | – | – | -1.81 | –
31 | COC(=O)Cn1cnc2cc(C(=O)NCCOCc3ccc(C(F)(F)F)cc3)c(-c3cccc(Cl)c3)cc2c1=O | 82.4 | 1120 | – | –
32 | COC(=O)Cn1cnc2cc(NC(=O)CCCOc3ccc(C(F)(F)F)cc3)c(Oc3cccc(N(C)C)c3)cc2c1=O | 70.9 | 2650 | – | –
33 | O=C(NCCCOc1ccc(C(F)(F)F)cc1)c1cc2nc[nH]c(=O)c2cc1-c1cccc(Cl)c1 | 90 | 840 | – | IC50 [5]: 840 nM
34 | COC(=O)Cn1cnc2cc(NC(=O)COCc3ccccc3)c(Oc3cccc(N(C)C)c3)cc2c1=O | 47.6 | – | – | inhibition [4]: 35%
35 | CN(C)c1cccc(Oc2cc3c(=O)[nH]cnc3cc2NC(=O)CCCOc2ccc(C(F)(F)F)cc2)c1 | 59.1 | 5640 | – | inhibition ([4]; filed as antagonist): 58.5%; IC50 [5]: 4770 nM
36 | COC(=O)Cn1cnc2cc(NC(=O)CCCOc3ccc(C(F)(F)F)cc3)c(Oc3ccc(N(C)C)cc3)cc2c1=O | 68.4 | 3870 | – | –
37 | O=C(NCCOCc1ccc(C(F)(F)F)cc1)c1cc2nc[nH]c(=O)c2cc1-c1cccc(C(F)(F)F)c1 | 72.4 | 4390 | – | –
38 | COC(=O)Cn1cnc2cc(NC(=O)COCc3ccc(C(F)(F)F)cc3)c(Oc3cccc(N(C)C)c3)cc2c1=O | 85.4 | 1150 | – | inhibition ([4]; filed as antagonist): 76.9%; IC50 [5]: 990 nM
39 | COC(=O)Cn1cnc2cc(NC(=O)CCCOc3ccc(F)cc3)c(Oc3cccc(N(C)C)c3)cc2c1=O | – | – | 33.5 | –
40 | O=C(NCCCc1ccccc1)c1cc2nc[nH]c(=O)c2cc1-c1cccc(Cl)c1 | – | – | 6.6 | –
41 | CN(C)c1cccc(Oc2cc3c(=O)[nH]cnc3cc2NC(=O)COCc2ccc(C#N)cc2)c1 | – | 9330 | 30.4 | inhibition [4]: 19.3%
